ChEMBL document CHEMBL4014350, “Alkoxyurea-Based Histone Deacetylase Inhibitors Increase Cisplatin Potency in Chemoresistant Cancer Cell Lines” (J Med Chem, 2017)

Assays:
CAL-27 [1] = experiment: Potentiation of 5 uM cisplatin-induced cytotoxicity against human CAL27 cells assessed as decrease in cell viability by measuring combination index at 500 uM preincubated for 48 hrs followed by cisplatin treatment measured after 72 hrs by MTT assay; format: functional; conditions: in the assay text read “at 500 nM” for “at 500 uM”
How it was run: (§1)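 HDAC inhibitor was added 48 h before cisplatin, then cells were exposed to cisplatin for 72 h and viability was read by MTT assay. Combination index was computed by the Chou–Talalay method: CI > 1 is antagonism, CI = 1 additive, CI < 0.9 synergism. Points with fraction affected below 0.20 were flagged.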

Histone deacetylase 8 = molecular target: T1, Histone deacetylase 8 (Homo sapiens, UniProt Q9BY41); experiment: Inhibition of human HDAC8 using Z-L-Lys(epsilon-trifluoroacetyl)-AMC as substrate measured after 90 mins by fluorescence assay
T1 sequence (Q9BY41 whole entry): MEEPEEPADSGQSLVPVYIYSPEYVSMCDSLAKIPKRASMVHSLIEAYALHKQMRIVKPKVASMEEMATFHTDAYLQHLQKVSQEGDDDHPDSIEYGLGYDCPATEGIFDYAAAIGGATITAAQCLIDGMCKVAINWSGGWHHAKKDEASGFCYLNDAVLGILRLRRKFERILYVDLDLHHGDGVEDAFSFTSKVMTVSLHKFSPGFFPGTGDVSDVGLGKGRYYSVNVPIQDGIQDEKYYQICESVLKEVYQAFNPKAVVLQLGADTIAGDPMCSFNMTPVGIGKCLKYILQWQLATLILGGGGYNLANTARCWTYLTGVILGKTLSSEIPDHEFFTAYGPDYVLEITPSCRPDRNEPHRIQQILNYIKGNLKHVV

Histone deacetylase 4 = Histone deacetylase 4 (Homo sapiens, UniProt P56524); experiment: Inhibition of recombinant human N-terminal GST-tagged/C-terminal His-tagged HDAC4 expressed in insect cells using Boc-K(Ac)-AMC as substrate by fluorescence assay
CAL-27 [2] = experiment: Potentiation of 0.5 uM cisplatin-induced cytotoxicity against human CAL27 cells assessed as decrease in cell viability measuring combination index at 700 uM preincubated for 48 hrs followed by cisplatin treatment measured after 72 hrs by MTT assay; format: functional; conditions: in the assay text read “at 700 nM” for “at 700 uM”
How it was run: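 Cal27 and cisplatin-resistant Cal27CisR cells were preincubated with the HDAC inhibitor for 48 h, then given cisplatin in combination. Viability was read by MTT after 72 h. The combination index was computed by the Chou–Talalay method: CI > 1 is antagonism, CI = 1 is additive, and CI < 0.9 is synergism. Points with fraction affected below 0.20 were flagged.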

CAL-27 [3] = experiment: Potentiation of 5 uM cisplatin-induced cytotoxicity against human CAL27 cells assessed as decrease in cell viability by measuring combination index at 700 uM preincubated for 48 hrs followed by cisplatin treatment measured after 72 hrs by MTT assay; format: functional; conditions: in the assay text read “at 700 nM” for “at 700 uM”; how it was run: as §1
[4] = molecular target: T2, Histone deacetylase 1/6 (Homo sapiens) (UniProt Q13547+Q9UBN7); experiment: Inhibition of HDAC1/HDAC6 in human Cal27CisR cells assessed as potentiation of 3.16 uM cisplatin-induced cytotoxicity by measuring combination index at 600 nM preincubated for 48 hrs followed by cisplatin treatment measured after 72 hrs by MTT assay
A2780cisR = experiment: Antiproliferative activity against human A2780cisR cells measured after 72 hrs by MTT assay; format: functional, cell-based
Homo sapiens = species on record: Homo sapiens; experiment: Selectivity ratio of IC50 for HDAC in human A2780 cells to IC50 for HDAC in human A2780CisR cells; format: cell-based
CAL-27 [5] = experiment: Potentiation of 1 uM cisplatin-induced cytotoxicity against human CAL27 cells assessed as decrease in cell viability by measuring combination index at 600 uM preincubated for 48 hrs followed by cisplatin treatment measured after 72 hrs by MTT assay; format: functional; how it was run: as §1
[6] = molecular target: T3, Protein deacetylase HDAC6 (Homo sapiens, UniProt Q9UBN7); experiment: Inhibition of full length human recombinant N-terminal GST-tagged HDAC6 expressed in baculovirus infected sf9 cells Z-(Ac)Lys-AMC as substrate measured after 90 mins by fluorescence assay
T3 sequence (Q9UBN7 whole entry): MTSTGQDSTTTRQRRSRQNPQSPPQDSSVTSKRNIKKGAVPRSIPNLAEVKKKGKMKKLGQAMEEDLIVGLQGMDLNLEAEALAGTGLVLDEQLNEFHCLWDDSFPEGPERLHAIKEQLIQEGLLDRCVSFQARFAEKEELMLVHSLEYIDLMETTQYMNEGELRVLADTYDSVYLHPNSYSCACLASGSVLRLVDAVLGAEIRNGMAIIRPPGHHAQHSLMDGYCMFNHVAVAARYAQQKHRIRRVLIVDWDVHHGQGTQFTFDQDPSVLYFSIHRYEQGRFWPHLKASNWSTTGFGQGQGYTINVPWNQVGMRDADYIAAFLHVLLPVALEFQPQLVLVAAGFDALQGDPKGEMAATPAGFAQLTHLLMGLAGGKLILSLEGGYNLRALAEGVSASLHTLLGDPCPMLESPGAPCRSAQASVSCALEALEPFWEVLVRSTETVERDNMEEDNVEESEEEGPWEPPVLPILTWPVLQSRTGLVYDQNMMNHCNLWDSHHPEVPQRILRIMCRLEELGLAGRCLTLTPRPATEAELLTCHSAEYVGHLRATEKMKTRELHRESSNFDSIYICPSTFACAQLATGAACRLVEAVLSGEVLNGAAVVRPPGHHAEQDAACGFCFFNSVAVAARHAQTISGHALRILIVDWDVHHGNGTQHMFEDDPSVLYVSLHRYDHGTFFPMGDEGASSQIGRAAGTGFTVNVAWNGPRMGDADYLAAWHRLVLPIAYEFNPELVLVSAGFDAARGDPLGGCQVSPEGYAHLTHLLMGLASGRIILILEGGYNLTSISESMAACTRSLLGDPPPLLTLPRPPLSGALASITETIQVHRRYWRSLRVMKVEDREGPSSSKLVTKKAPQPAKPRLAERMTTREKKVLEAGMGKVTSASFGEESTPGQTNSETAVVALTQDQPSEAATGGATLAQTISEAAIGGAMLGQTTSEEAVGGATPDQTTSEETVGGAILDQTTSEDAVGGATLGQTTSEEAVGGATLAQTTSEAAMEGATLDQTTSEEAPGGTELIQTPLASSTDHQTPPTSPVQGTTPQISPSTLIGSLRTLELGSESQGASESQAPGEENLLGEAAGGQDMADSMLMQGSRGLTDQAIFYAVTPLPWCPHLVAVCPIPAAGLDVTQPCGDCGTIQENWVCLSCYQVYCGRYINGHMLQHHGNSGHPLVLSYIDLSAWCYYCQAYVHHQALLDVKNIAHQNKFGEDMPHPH

[7] = molecular target: T2, Histone deacetylase 1/6 (Homo sapiens); experiment: Inhibition of HDAC1/HDAC6 in human Cal27CisR cells assessed as potentiation of 10 uM cisplatin-induced cytotoxicity by measuring combination index at 600 nM preincubated for 48 hrs followed by cisplatin treatment measured after 72 hrs by MTT assay

Histone deacetylase 4, sequence (P56524 whole entry): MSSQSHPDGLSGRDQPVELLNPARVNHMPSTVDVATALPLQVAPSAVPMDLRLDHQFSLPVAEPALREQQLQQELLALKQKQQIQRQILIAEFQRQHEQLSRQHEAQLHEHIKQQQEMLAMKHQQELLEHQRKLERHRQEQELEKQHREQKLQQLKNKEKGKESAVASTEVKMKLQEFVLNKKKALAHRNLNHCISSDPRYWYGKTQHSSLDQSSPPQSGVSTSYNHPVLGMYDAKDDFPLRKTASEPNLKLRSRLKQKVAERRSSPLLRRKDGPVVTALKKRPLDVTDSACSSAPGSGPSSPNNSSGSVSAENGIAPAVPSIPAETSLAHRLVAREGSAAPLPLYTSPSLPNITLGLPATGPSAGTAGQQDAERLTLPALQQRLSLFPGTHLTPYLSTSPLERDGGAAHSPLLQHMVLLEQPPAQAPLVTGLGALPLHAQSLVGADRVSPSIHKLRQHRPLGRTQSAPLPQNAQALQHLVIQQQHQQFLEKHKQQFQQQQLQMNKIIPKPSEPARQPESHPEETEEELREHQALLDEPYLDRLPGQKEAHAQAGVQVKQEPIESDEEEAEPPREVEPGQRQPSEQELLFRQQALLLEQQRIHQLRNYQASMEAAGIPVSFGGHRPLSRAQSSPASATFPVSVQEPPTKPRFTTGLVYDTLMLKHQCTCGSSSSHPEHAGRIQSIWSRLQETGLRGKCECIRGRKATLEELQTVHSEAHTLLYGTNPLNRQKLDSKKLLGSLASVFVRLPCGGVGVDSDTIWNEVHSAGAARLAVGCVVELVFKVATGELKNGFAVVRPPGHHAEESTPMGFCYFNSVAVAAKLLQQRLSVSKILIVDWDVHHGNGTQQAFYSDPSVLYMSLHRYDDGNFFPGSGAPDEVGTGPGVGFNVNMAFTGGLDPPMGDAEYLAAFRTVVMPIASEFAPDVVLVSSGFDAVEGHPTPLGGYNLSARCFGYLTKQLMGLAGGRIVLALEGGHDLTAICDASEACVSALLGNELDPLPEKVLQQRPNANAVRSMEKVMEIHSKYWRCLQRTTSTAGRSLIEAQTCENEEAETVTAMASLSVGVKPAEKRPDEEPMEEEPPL
T2 sequence (Q13547 whole entry, looked up, one chain of several): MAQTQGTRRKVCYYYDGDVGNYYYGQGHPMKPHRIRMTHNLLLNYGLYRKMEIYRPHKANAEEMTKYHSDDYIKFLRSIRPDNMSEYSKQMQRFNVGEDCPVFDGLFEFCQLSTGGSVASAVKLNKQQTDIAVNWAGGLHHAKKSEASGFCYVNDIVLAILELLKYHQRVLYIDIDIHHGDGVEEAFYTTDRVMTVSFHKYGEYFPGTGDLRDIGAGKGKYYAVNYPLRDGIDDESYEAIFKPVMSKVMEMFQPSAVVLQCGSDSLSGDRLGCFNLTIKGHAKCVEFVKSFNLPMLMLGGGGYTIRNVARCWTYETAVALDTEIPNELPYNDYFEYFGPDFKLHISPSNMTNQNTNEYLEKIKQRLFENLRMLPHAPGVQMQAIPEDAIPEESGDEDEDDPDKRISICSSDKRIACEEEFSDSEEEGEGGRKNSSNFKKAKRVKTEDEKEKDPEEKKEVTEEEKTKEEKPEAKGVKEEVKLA

Row | Structure (SMILES) | CI (CAL-27 [1]) | IC50 (Histone deacetylase 8) [nM] | IC50 (Histone deacetylase 4) [nM] | CI (CAL-27 [2]) | CI (CAL-27 [3]) | CI [4] | IC50 (A2780cisR) [nM] | Ratio IC50 (Homo sapiens) | CI (CAL-27 [5]) | IC50 [6] [nM] | CI [7]
1 | COc1cc(NC(=O)NOCCCCCC(=O)NO)c2ncccc2c1 | 0.35 | 1080 | > 10000 | 0.97 | 0.32 | < 0.2 | 400 | 2 to 3.4 | 0.57 | 6.1 | 0.36
2 | COc1cc(NC(=O)NOCCCCCC(=O)NO)c2nc(OC)cc(C)c2c1 | 0.43 | 1540 | > 10000 | 0.7 | 0.64 | 0.24 | 400 | 2 to 3.4 | 0.53 | 2.8 | 0.17
3 | COc1cc(NC(=O)NOCCCCCC(=O)NO)c2nccc(C)c2c1 | 0.29 | 1220 | > 10000 | 0.57 | 0.41 | 0.51 | 300 | 2 to 3.4 | 0.37 | 24.8 | 0.2
